# Published values of several laboratories.
# Target: MAP kinase-activated protein kinase 2 (MAPKAPK2, Homo sapiens, UniProt P49137)
SMILES,effect on,technique,tested at,remaining binding [%]
O=C(Nc1c[nH]nc1C(=O)NC1CCNCC1)c1cc(F)cc(F)c1,binding,competition with immobilised ligand,1 µM,100
Cc1cnc(Nc2ccc(C(=O)N3CCC(N4CCCC4)CC3)cc2)nc1-c1cc2ccccc2s1,binding,competition with immobilised ligand,1 µM,100
Cc1c(C(=O)O)cc(-c2ccc(C3CCNCC3)cc2)c2ccc(-c3ccc(C(F)(F)F)cc3)cc12,binding,competition with immobilised ligand,1 µM,88
CC(C)(C)c1ccc(-c2nc(CBr)nn2-c2cccc(O)c2)cc1,cell-free assay,competition with immobilised ligand,10 µM,100
O=C(NCCCN1CCOCC1)c1ccc(Nc2ncc(Cl)c(-c3ccc(Cl)s3)n2)cc1,binding,competition with immobilised ligand,1 µM,100
C[C@H]1CCN(c2nccc(-c3cnn4ncccc34)n2)C1,binding,,1 µM,100
O=C(c1ccc(Nc2nccc(-c3cc4ccccc4s3)n2)cc1)N1CCC(N2CCCC2)CC1,binding,competition with immobilised ligand,1 µM,100
CN(C)c1nccc(-c2cnn3ncccc23)n1,binding,,1 µM,100
COc1cnc(Nc2cccc(S(N)(=O)=O)c2)nc1N1CCN(c2ccccc2)C(=O)C1,binding,competition with immobilised ligand,1 µM,100
CNCc1ccccc1-c1csc([C@@H](C)Nc2nc(C)nc3cc(OC)c(OC)cc23)c1,cell-free assay,competition with immobilised ligand,1 µM,83
N[C@@H]1CCN(c2nccc(-c3cnn4ncccc34)n2)C1,binding,,1 µM,100
CNC(=O)[C@@H]1CC[C@@H](n2c(-c3ccc4cnccc4c3)nc3ccc(C(=O)NCc4cccc(C(N)=O)c4)cc32)C1,binding,competition with immobilised ligand,1 µM,98
COc1ccc2c(O[C@@H]3C[C@H]4C(=O)N[C@]5(C(=O)O)CC5/C=C\CCCCC[C@H](NC(=O)OC5CCCC5)C(=O)N4C3)cc(-c3csc(NC(=O)C(C)C)n3)nc2c1C (stereo partly drawn),cell-free assay,competition with immobilised ligand,1 µM,60
N#Cc1ccccc1CSc1nnc2c(n1)[nH]c1ccccc12,binding,competition with immobilised ligand,10 µM,82
C[C@@H]1CN(c2ccc3ncc(-c4ccc5[nH]nc(C6CC6)c5c4)n3n2)C[C@H](C)O1,binding,competition with immobilised ligand,50 nM,62
Nc1ncc2c(n1)-c1c([nH]c3ccc(C#CC4CC4)cc13)CCCC2,binding,competition with immobilised ligand,1 µM,86
CCCOc1ccc([C@H]2[C@H](C(=O)O)[C@@H](c3ccc4c(c3)OCO4)CN2CC(=O)Nc2c(CC)cccc2CC)cc1,cell-free assay,competition with immobilised ligand,1 µM,100
Cc1cnn2ncc(-c3ccnc(N(C)C)n3)c2c1,binding,,1 µM,100
NS(=O)(=O)c1cc(NC(=O)Cc2ccccc2)ccc1Oc1cccc(Cl)c1,cell-free assay,competition with immobilised ligand,1 µM,100
FC(F)(F)Oc1cccc(-c2cnc3ccc(-c4ccncc4)nn23)c1,cell-free assay,competition with immobilised ligand,5 µM,100
COCCOc1nc(-c2ccc(Cl)nc2)nc2c1CN(C(=O)c1ncn3ccccc13)CC2,cell-free assay,competition with immobilised ligand,0.1 µM,73
CN(C)c1nccc(-c2cnc3ncccn23)n1,binding,,1 µM,84
O=C(O)c1cc(-c2ccc(C3CCNCC3)cc2)c2ccc(-c3ccc(C(F)(F)F)cc3)cc2c1,cell-free assay,competition with immobilised ligand,1 µM,51
CN(C)c1ncc(F)c(-c2cnn3ncccc23)n1,binding,,1 µM,100
